# Experimental data: the RNAGym collection of RNA variant scans (doi:10.1038/nmeth.2970)
# B1: NELF-E aptamer (parent)
# chain: CCCAACGACUGCCGAGCGAGAUUACGCUUGAGCGCCCCACUGAGGAUGCCCACGGGCGAUUGGGGCACGG
# Variants of: B1
# Assay: HiTS-RAP
# Details: with NELF-E (Drosophila)
# How it was run: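 Aptamer DNA templates bearing a T7 promoter and a ter site were sequenced on an Illumina GAIIx flowcell. T7 RNA polymerase then transcribed them in situ, and GST-Tus halted transcription over 30 minutes at 37°C. After a 30-minute room-temperature equilibration with NELF-E-mOrange at 0.064 to 1000 nM in HEPES binding buffer, clusters were imaged, using only the first binding curve. Intensities normalised to sequencing intensity were averaged per sequence and fitted with weighted Hill fits to give Kd, retaining only fits whose variance stayed under 1,000,000.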
row,Variant,Kd [nM]
1,U29G A59G,50.9
2,A24U U41G,6.61
3,A43G G44U,5.97
4,U41G U47G,7.59
5,U29A A39U,20.9
6,U29A A39G,5.71
7,U41G A59G,35.1
8,U41G A59U,31.7
9,U41G U60C,9.67
10,A39U C66U,21.2
11,U29G G62A,18.7
12,U29G G62U,8.12
13,U47A A67G,12
14,U47A A67U,10.5
15,C53U G64A,4.84
16,U29G C35G,4.89
17,U29G C35U,17.1
18,A31G G64A,10.8
19,U29A A31U,4.6
20,U29A A31G,5.67
21,U41G C57U,6.91
22,G30A U41G,5.12
23,U28C U29G,8.69
24,U41G C49U,28

row,Variant,Kd [nM]
1,C27G U29G,5.43
2,U47A G54A,15.1
3,G26U C27G,4.95
4,A24U U29G,6.22
5,A39G G54A,23.3
6,U41A A52U,81
7,U29G G32A,5.37
8,G34C,9.79
9,G34A,6.53
10,G34U,5.56
11,U28C U61A,43.5
12,U41G C50U,13.8
13,A52U C66U,15.1
14,C25U U29G,6.54
15,U28C G34A,37.6
16,A39U A67G,27.3
17,A39U A67U,55
18,U29G U47A,11.1
19,U29G U47G,6.21
20,G54A G55A,26.2
21,A39U G48A,49
22,A39U C40G,5.95
23,G34C C35G,3.76
24,G32A U41G,5.08

row,Variant,Kd [nM]
1,A52U G56A,99
2,G30U A31G,6.4
3,G26A C57U,6.13
4,C35G,6.51
5,C35A,6.56
6,C35U,13
7,G34A A67U,16.8
8,G26U U29G,7.41
9,U29G A43G,14
10,U29G A43U,44
11,A52U U61A,90.9
12,A39U U41G,30.7
13,A39U U41A,109
14,U29G A52G,4.39
15,U29G A52U,15.5
16,C37U U41G,16.1
17,U28C A52U,32.7
18,U28C A39U,51.1
19,G54A A59G,73.6
20,U29G G65A,4.59
21,U29G G65U,6.57
22,C53G G54U,4.24
23,U41G A46G,26.2
24,U41G A46U,62.9

row,Variant,Kd [nM]
1,U29C U61A,38
2,U29G G45A,74.1
3,U29G G45U,5.6
4,A31G U41G,6.51
5,U28A U29G,4.82
6,U28A U29A,4.14
7,G44U,7.32
8,G44A,42.3
9,G44C,27.5
10,C38G,5.24
11,C38A,31.4
12,C38U,7.54
13,C49A,20.6
14,C49U,19.5
15,C49G,9.21
16,U29G C40U,56.1
17,U29G C40G,5.85
18,G32A,4.35
19,G32C,4.57
20,G32U,5.38
21,G26U U41G,6.71
22,U29G G42U,10.4
23,U29G G42A,24.6
24,U29A C37U,7.5

row,Variant,Kd [nM]
1,U29G G48U,6.22
2,U29G G48A,11.3
3,C36A G64A,14.3
4,A39G U41G,6.74
5,C27U U29G,4.7
6,A24U,5.93
7,U29G U61G,14.4
8,U29G U61C,59.2
9,U29G U61A,28.1
10,U29G C49U,22.4
11,A39U A52G,15.5
12,U41A G62A,102
13,U29G A31G,6.61
14,U29G A31U,6.06
15,U41G C53U,3.62
16,U29C U41G,5.09
17,U29G C51G,4.37
18,U29G C51A,8.11
19,U29G C51U,8.19
20,A31U C53U,3.69
21,U29G C66U,4.32
22,U41A C66U,85.7
23,U41G G48A,7.62
24,U28C A59G,113

row,Variant,Kd [nM]
1,G26A U29G,5.28
2,U41A,73.7
3,U41G,5.16
4,U41C,68.9
5,G45A,47.8
6,G45U,6.76
7,G45C,39.5
8,U29G C50U,15.4
9,U41G G64A,6.38
10,U41G G64U,5.28
11,U41G G64C,7.1
12,U28C U41G,11.9
13,U28C U41C,98.6
14,A31G A39G,14.3
15,A39G G63A,87.1
16,A46G,26.5
17,A46U,63.2
18,A46C,9.89
19,C33G G34U,5.51
20,G42A,49.4
21,G42U,10.5
22,G42C,44.2
23,U29G G44U,8.78
24,U29G G44A,94.7

row,Variant,Kd [nM]
1,U29G C53U,3.72
2,U29G C53G,5.71
3,U29G G34U,5.71
4,U29G G34A,7.56
5,U29G G30U,5.81
6,U29G G30C,5.14
7,U29G G30A,5.05
8,U29G G56U,5.44
9,U29G G56A,5.64
10,A31G G65A,9.82
11,U41G A52G,4.52
12,U41G A52U,16.4
13,A39G,8.97
14,A39C,20.5
15,A39U,23.5
16,U29G G55A,7.74
17,U29G G55C,5.81
18,U29G G55U,6.64
19,A31U,5.92
20,A31G,6.92
21,A31C,4.61
22,U29G C57U,5.61
23,U41G G54A,18.1
